RGS4 pot: potentiators or activators of RGS4; HEK293 M3R/inducible RGS4, carbachol calcium flux Fluo4; stronger effect = lower value; B-score at 10 µM; 310,000 compounds, 0.92% hits; AID 463111;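 active = B-score of the integrated calcium signal more than 4 SD below the library mean, with starting fluorescence not abnormally high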;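 also: negative B-score means reduced calcium response which marks RGS4 activation or potentiation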
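Reagent: ECmax carbachol challenge; Test system: M3R-expressing HEK293 line, RGS4 induced by doxycycline; Schedule: overnight RGS4 induction, 30 min dye load 37 °C, 20 min compound RT; Detection: calcium dye Fluo4 fluorescence; Read-out: Agonist-evoked peak-minus-minimum fluorescence over baseline, integrated ratio, B score.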
MrgX1 antagonist: blocks BAM8-22 activation of human MrgX1 receptor; Q96LB2; MRGX1-HEK293 calcium flux, Fluo-4, BAM8-22 antagonism; stronger effect = lower value; B-score at 10 µM; 310,000 compounds, 1.3% hits; AID 588676;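 active = calcium-response B-score plate-corrected more than 3 library SD below zero, starting fluorescence within 5 deviations, no agonist response on first addition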;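 also: peak minus trough fluorescence over baseline after final BAM8-22 challenge near maximal dose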
Target sequence (Q96LB2 whole entry, looked up): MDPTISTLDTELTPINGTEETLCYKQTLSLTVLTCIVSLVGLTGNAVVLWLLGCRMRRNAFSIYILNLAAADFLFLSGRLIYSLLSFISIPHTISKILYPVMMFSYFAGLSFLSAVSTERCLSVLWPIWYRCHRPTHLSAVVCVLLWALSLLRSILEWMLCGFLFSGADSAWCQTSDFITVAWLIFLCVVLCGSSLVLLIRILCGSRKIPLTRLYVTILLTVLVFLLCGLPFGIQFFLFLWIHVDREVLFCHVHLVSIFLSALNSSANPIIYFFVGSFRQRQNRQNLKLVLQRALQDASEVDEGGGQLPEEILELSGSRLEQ
MrgX1 allo act: allosterically activates human MrgX1 receptor signaling; MrgX1-HEK293, Fluo-4 calcium flux, FDSS; stronger effect = higher value; 310,000 compounds, 0.63% hits; B-score at 10 µM; Q96LB2;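 active = plate-corrected calcium response at least 3 library SD above typical, normal starting fluorescence, not activating the receptor alone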;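 also: compound read alongside a low EC10 to EC30 dose of BAM8-22 agonist; peak minus trough fluorescence over baseline measured at the second addition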
MrgX1 ag: human MrgX1 receptor agonism, primary screen; Q96LB2; MrgX1-HEK293 cells, Fluo-4 calcium fluorescence, agonist mode; stronger effect = higher value; B-score at 10 µM; 310,000 compounds, 0.44% hits;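 active = calcium response B-score plate-corrected fluorescence ratio at least 3 library SD, with starting fluorescence B-score inside 5 SD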
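Material – MrgX1-expressing HEK293 cells · Input – 15,000 cells seeded per well · Dosing – compound as first of three additions · Times – overnight seeding, then 1 h dark dye loading · Measured by – kinetic Fluo-4 NW fluorescence of intracellular calcium · Read-out – B-scored fluorescence response ratio · Benchmarks – positive and negative control wells on each plate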
RGS4 block: inhibitors of human RGS4. 310,000 compounds, 0.45% hits. AID 463165. HEK293 M3R/RGS4 inducible, Fluo-4 calcium flux; stronger effect = higher value; triggered by carbachol at its EC20. P49798. B-score at 10 µM;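 active = B-score, a plate-corrected calcium signal, over three deviations above library mean, with baseline fluorescence within five deviations of library mean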;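 also: RGS4 expression induced by doxycycline in cells with stable M3 receptor; B-score is computed from the integrated fluorescence ratio over baseline after carbachol; higher B-score means a larger calcium signal and so more RGS4 inhibition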
Target sequence (P49798 whole entry, looked up): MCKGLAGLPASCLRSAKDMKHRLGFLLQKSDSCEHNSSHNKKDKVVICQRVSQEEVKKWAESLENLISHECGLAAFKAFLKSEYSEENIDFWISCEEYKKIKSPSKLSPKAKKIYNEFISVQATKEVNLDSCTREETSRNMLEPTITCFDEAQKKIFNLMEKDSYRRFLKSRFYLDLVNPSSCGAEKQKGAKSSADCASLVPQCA
MrgX1 antag conf: human MrgX1 receptor antagonism, re-confirmation screen; shares compounds with MrgX1 antagonist; MrgX1-HEK293, BAM8-22 calcium flux, Fluo-4; stronger effect = lower value; remaining BAM8-22 calcium response % of control (stronger effect = lower value), % at 10 µM; 2,300 compounds, 19% hits; AID 602420;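 active = remaining agonist calcium response no higher than 100% minus 3 SD of agonist-only control wells, with starting fluorescence near control levels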;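 also: agonist BAM8-22 given at a near maximal EC90 to ECmax level; peak minus minimum fluorescence divided by baseline after agonist addition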
HEK293 Ca flux: counter-screen for MrgX1 antagonists: effect in parental HEK293 cells; shares compounds with MrgX1 antagonist; Fluo-4 calcium fluorescence, FDSS; fluorescence ratio F(max-min)/F0 at 10 µM; 4,000 compounds, 2% hits; AID 624111;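 active = duplicate-averaged calcium fluorescence ratio at least three times the standard deviation of buffer wells, a nonspecific response in parental cells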
HEK293 Ca counter: MrgX1 allosteric activator counter-screen hit in parental HEK293 cells | shares compounds with MrgX1 antagonist | AID 624114 | fluorescence ratio F(max-min)/F0 at 10 µM | parental HEK293 calcium flux, Fluo-4 fluorescence ratio; stronger effect = higher value | 4,000 compounds, 0.4% hits;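 active = calcium fluorescence ratio, averaged over duplicates, at least 3 SD of the buffer-well ratio, meaning a nonspecific response in receptor-free cells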;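 also: untransfected parental HEK293 lacking MrgX1 used as counterscreen for MrgX1 allosteric activators; fluorescence change taken during the second addition on a kinetic imager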
HEK293 Ca cntr2: counter-screen for MrgX1 activators: effect in parental HEK293 cells. shares compounds with MrgX1 antagonist. Fluo-4 calcium fluorescence (FDSS); stronger effect = higher value. fluorescence ratio F(max-min)/F0 at 10 µM. 4,000 compounds, 8.7% hits;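 active = calcium fluorescence ratio at least three times the spread of buffer wells, meaning a non-specific response in parental cells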
* marks the source's active call; other numbers are inactive results; i = inactive; . = not tested or not shown. The list is not random: actives were taken first. Their share in the collection is about 3.5%.

SMILES | RGS4 pot | MrgX1 antagonist | MrgX1 allo act | MrgX1 ag | RGS4 block | MrgX1 antag conf | HEK293 Ca flux | HEK293 Ca counter | HEK293 Ca cntr2
Cc1ccc(OCC(=O)Nn2c(C)nc3ccccc3c2=O)c(C(C)C)c1 | i | -11* | i | i | i | i | i | i | i
CC1c2[nH]c3ccccc3c2CCN1C(=O)Nc1ccccc1 (stereo not given) | i | -7.5* | i | i | i | i | i | i | i
CCOC(=O)CN(C)C(=O)CCc1nnc(-c2ccc(-c3ccccc3)cc2)o1 | i | i | i | i | i | . | . | . | .
Clc1c(Cl)c(Cl)c2n[nH]nc2c1Cl | i | -7* | i | i | i | i | i | i | i
Cc1ccc(N2CN(Cc3ccco3)CNC2=S)c(C)c1 | i | -6.3* | i | i | i | i | i | i | i
O=C(CSc1nnc(CNC(=O)c2ccc(F)cc2)o1)NCc1ccc2c(c1)OCO2 | i | -7.6* | i | i | i | i | i | i | i
C=CCn1c(-c2ccc(S(=O)(=O)N3CCOCC3)cc2)csc1=Nc1ccccc1 | i | -7.9* | i | i | i | i | i | i | i
CC(C)OCCCNC(=O)c1cc2c(=O)n(C)c3ccccc3c2n1C | i | i | i | i | i | . | . | . | .
O=C(Nc1ccc(N2CCOCC2)cc1)c1ccc(COc2ccccc2)cc1 | i | i | i | i | i | . | . | . | .
CC(C)c1ccc(/C=N/NC(=O)c2cccc(Cl)c2)cc1 | i | i | i | i | i | . | . | . | .
CC(C)Oc1ccc(C(=O)N2CCCc3ccccc32)cc1 | i | -6.3* | i | i | i | i | i | i | i
COc1ccc(Br)cc1CN(C)C(=O)c1cnc(C)cn1 | i | i | i | i | i | . | . | . | .
COCCC1CCCCN1C(=O)c1ccc2nc(Cc3ccccc3F)oc2c1 (stereo not given) | i | i | i | i | i | . | . | . | .
CCNc1nc(NCC)n2c(SCC(=O)Nc3ccccc3C(F)(F)F)nnc2n1 | i | i | i | i | i | . | . | . | .
O=S(=O)(c1ccc2c(c1)OCCO2)N1CCC(O)(c2ccc(Cl)cc2)CC1 | i | i | i | i | i | . | . | . | .
Cc1ccc2c(c1)N(C(=O)CCC(=O)NCCCN1CCN(C)CC1)CCO2 | i | -8.7* | i | i | i | i | i | i | i
CN(Cc1ccco1)C(=O)C1CCCN(c2ncnc3c2nc2n3CCCCC2)C1 (stereo not given) | i | i | i | i | i | . | . | . | .
CCOc1ccc(NC(=O)Nc2nc(SCC)ns2)cc1 | i | -6.3* | i | i | i | 78%* | i | i | i
O=C1CCCN1CCC12CC3CC(CC(C3)C1)C2 | i | -4.7* | i | i | i | i | i | i | i
CC(Cc1cccs1)NC(=S)Nc1ccc(Cl)c(Cl)c1 (stereo not given) | i | -6.8* | i | i | i | i | i | i | i
CCN(Cc1ccncc1)C(=O)c1cc(COc2c(F)cccc2F)on1 | i | i | i | i | i | . | . | . | .
CCOC(=O)c1cc([N+](=O)[O-])sc1NC(=O)c1ccc(S(=O)(=O)N2CC3(C)CC2CC(C)(C)C3)cc1 (stereo not given) | -9.1* | -11* | i | i | i | i | 0.48* | i | i
COc1ccc(OC)c(CCNC(=O)c2ccc3c(c2)N(Cc2ccc(F)cc2)CCS3)c1 | i | i | i | i | i | . | . | . | .
COc1ccc(C(=O)N[C@H](C(=O)OCC(=O)NC(=O)c2cccn2C)C(C)C)cc1 | i | -4.8* | i | i | i | i | i | i | i
O=C1NC(=S)N/C1=C\c1ccc(Oc2ccc(C(F)(F)F)cc2[N+](=O)[O-])c(Cl)c1 | i | i | i | i | i | . | . | . | .
SMILES | RGS4 pot | MrgX1 antagonist | MrgX1 allo act | MrgX1 ag | RGS4 block | MrgX1 antag conf | HEK293 Ca flux | HEK293 Ca counter | HEK293 Ca cntr2
COc1cccc(C2=CC(c3cccs3)n3nnnc3N2)c1 (stereo not given) | i | -5.5* | i | i | i | 84%* | i | i | i
CCN1CCN(c2nc3c(c(=O)[nH]c(=O)n3C)n2CCSc2nc3ccccc3s2)CC1 | i | -6.3* | i | i | i | i | i | i | i
CC(C)(C)c1cc(NS(=O)(=O)c2ccc(Br)s2)no1 | i | i | i | i | i | . | . | . | .
Cc1cc(C)cc(-n2ncc3c2CCCC3NC(=O)CN2CCCCC2=O)c1 (stereo not given) | i | -8.3* | i | i | i | i | i | i | i
c1ccc(CN2CCN(c3ncnc4c3[nH]c3ccccc34)CC2)cc1 | i | -6.1* | i | i | i | 53%* | i | i | i
CCOC(=O)C1(CCOc2ccccc2)CCN(Cc2cccc(OC)c2OC)CC1 | i | i | i | i | i | . | . | . | .
CC(/C=N/NC(=O)c1ccccc1F)=C\c1ccccc1 | i | i | i | i | i | . | . | . | .
COc1ccc(CCNc2cc(=O)[nH]c(N)n2)cc1 | i | -6.8* | i | i | i | i | i | i | i
COc1ccc(C(CNC(=O)C(Cc2ccccc2)NC(N)=O)N(C)C)cc1 (stereo not given) | i | i | i | i | i | . | . | . | .
CCCCn1c(SCC(=O)Nc2cccc(OC)c2)nc2ccc(N3CCOCC3)cc2c1=O | i | -5.2* | i | i | i | i | i | i | i
O=C(NCc1cccnc1)c1cc2nc(-c3ccc4c(c3)OCO4)cc(C(F)(F)F)n2n1 | i | i | i | i | i | . | . | . | .
COc1cccc(C2=CC(c3ccc(OC)c(OC)c3OC)n3nnnc3N2)c1 (stereo not given) | i | i | i | i | i | . | . | . | .
Fc1ccc(COc2ccccc2C(=S)N2CCCC2)cc1 | i | -5.4* | i | i | i | i | i | i | i
O=C(c1ccc(Br)o1)N1CCN(C23CC4CC(CC(C4)C2)C3)CC1 | i | -5* | i | i | i | i | i | i | i
Cc1ccc(C)c(CN2CCSCC2)c1 | i | i | i | i | i | . | . | . | .
CC1CCc2c(sc(NC(=O)CSc3ncn[nH]3)c2C#N)C1 (stereo not given) | i | i | i | i | i | . | . | . | .
